Laboratory results: ChEMBL document CHEMBL2311339, “Identification of GZD824 as an orally bioavailable inhibitor that targets phosphorylated and nonphosphorylated breakpoint cluster region-Abelson (Bcr-Abl) kinase and overcomes clinically acquired mutation-induced resistance against imatinib” (J Med Chem, 2013)
Activity calls are given as the source filed them. The rule behind the calls is not given here.

Columns and labels:
[1] = Cytotoxicity against mouse BA/F3 cells expressing BCR-ABL F317L mutant assessed as growth inhibition after 72 hrs by CCK-8 assay; conditions: BaF3, 72 h
[2] = Cytotoxicity against mouse BA/F3 cells expressing BCR-ABL E359V mutant assessed as growth inhibition after 72 hrs by CCK-8 assay; conditions: BaF3, 72 h
[3] = Cytotoxicity against mouse BA/F3 cells expressing BCR-ABL L248V mutant assessed as growth inhibition after 72 hrs by CCK-8 assay; conditions: BaF3, 72 h
[4] = Cytotoxicity against mouse BA/F3 cells expressing BCR-ABL E255V mutant assessed as growth inhibition after 72 hrs by CCK-8 assay; conditions: BaF3, 72 h
[5] = Cytotoxicity against mouse BA/F3 cells expressing BCR-ABL Y253F mutant assessed as growth inhibition after 72 hrs by CCK-8 assay; conditions: BaF3, 72 h
[6] = cells; conditions: Mus musculus, BaF3, 72 h
[7] = Cytotoxicity against mouse BA/F3 cells expressing BCR-ABL E355G mutant assessed as growth inhibition after 72 hrs by CCK-8 assay; conditions: BaF3, 72 h
[8] = Cytotoxicity against mouse BA/F3 cells expressing BCR-ABL E255K mutant assessed as growth inhibition after 72 hrs by CCK-8 assay; conditions: BaF3, 72 h
[9] = Cytotoxicity against mouse BA/F3 cells expressing wild type BCR-ABL assessed as growth inhibition after 72 hrs by CCK-8 assay; conditions: BaF3, 72 h
[10] = Cytotoxicity against mouse BA/F3 cells expressing BCR-ABL Y253H mutant assessed as growth inhibition after 72 hrs by CCK-8 assay; conditions: BaF3, 72 h
[11] = cells; conditions: Mus musculus, BaF3, 72 h; remark: listed apart in the source
[12] = Cytotoxicity against mouse BA/F3 cells expressing BCR-ABL H396R mutant assessed as growth inhibition after 72 hrs by CCK-8 assay; conditions: BaF3, 72 h
[13] = Cytotoxicity against mouse BA/F3 cells assessed as growth inhibition after 72 hrs by CCK-8 assay; conditions: BaF3, 72 h
[14] = cells; conditions: Mus musculus, BaF3, 72 h; remark: listed apart in the source
[15] = Cytotoxicity against mouse BA/F3 cells expressing BCR-ABL F486S mutant assessed as growth inhibition after 72 hrs by CCK-8 assay; conditions: BaF3, 72 h
[16] = Cytotoxicity against mouse BA/F3 cells expressing BCR-ABL F317V mutant assessed as growth inhibition after 72 hrs by CCK-8 assay; conditions: BaF3, 72 h
[17] = Cytotoxicity against mouse BA/F3 cells expressing BCR-ABL M351T mutant assessed as growth inhibition after 72 hrs by CCK-8 assay; conditions: BaF3, 72 h
[18] = test system: BaF3; experiment: Antitumor activity against mouse BA/F3 cells expressing wild type BCR-ABL allografted in SCID mouse assessed as inhibition of tumor growth at 50 mg/kg, po qd for 14 days; format: functional, organism-based; set-up: dose 50 mg/kg
Procedure, shortened: (§1)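 Subcutaneous allograft: Ba/F3 cells stably carrying Bcr-Abl (WT or T315I), 2.5 × 10^7 cells/mL in saline, 0.2 mL into the right flank. Randomized at 100−200 mm3, n = 10 per group. Oral gavage once daily for 14 days in DMSO/Cremophor/ethanol/saline vehicle. Tumor volume (L × W²/2) every 2 days; unpaired t test versus vehicle.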

[19] = test system: BaF3; experiment: Antitumor activity against mouse BA/F3 cells expressing BCR-ABL T315I mutant allografted in SCID mouse assessed as increased survival at 100 mg/kg/day, po qd for 10 days; format: functional, organism-based
Procedure, shortened: (§2)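 Ba/F3 cells coexpressing Bcr-Abl T315I and firefly luciferase were injected iv (2 × 10^6 cells/0.1 mL saline) into SCID nude mice. At 5−7 days, mice were imaged after ip D-luciferin under halothane and randomized by signal. Dosing was oral gavage once daily for 10 days in DMSO/Cremophor/ethanol/saline vehicle. Luminescence was imaged after dosing; survival was analysed by Kaplan−Meier with log-rank test.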

[20] = test system: BaF3; experiment: Antitumor activity against mouse BA/F3 cells expressing BCR-ABL T315I mutant allografted in SCID mouse assessed as inhibition of tumor growth at 100 mg/kg/day, po qd for 14 days; format: functional, organism-based; procedure, shortened: as §1
[21] = test system: BaF3; experiment: Antitumor activity against mouse BA/F3 cells expressing BCR-ABL T315I mutant allografted in SCID mouse assessed as suppression of cell proliferation at 100 mg/kg/day, po qd for 10 days relative to untreated vehicle; format: functional, organism-based; procedure, shortened: as §2
[22] = test system: K562; experiment: Antitumor activity against human K562 cells xenografted in mouse assessed as induction of tumor stasis at 50 mg/kg, […]; format: functional, organism-based; set-up: dose 50 mg/kg
[23] = Cytotoxicity against human SUP-B15 cells expressing BCR-ABL assessed as growth inhibition after 72 hrs by CCK-8 assay; format: functional, cell-based; conditions: SUP-B15, 72 h
Procedure, shortened: (§3)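 Log-phase human leukemia cells were seeded at about 3000 cells/well and treated 24 h later for 72 h. CCK-8 was then incubated with the cells for 3 h and read as OD450 − OD650. Viability was normalized to vehicle wells and cell-free blanks, and IC50 taken as the mean of three experiments.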

[24] = test system: U-937; experiment: Cytotoxicity against human U937 cells […] assessed as growth inhibition after 72 hrs by CCK-8 assay; format: functional, cell-based; conditions: U-937, 72 h; procedure, shortened: as §3
[25] = test system: K562; experiment: Cytotoxicity against human K562 cells expressing BCR-ABL assessed as growth inhibition after 72 hrs by CCK-8 assay; format: functional, cell-based; conditions: K562, 72 h; procedure, shortened: as §3
[26] = test system: HL-60; experiment: Cytotoxicity against human HL60 cells […] assessed as growth inhibition after 72 hrs by CCK-8 assay; format: functional, cell-based; conditions: HL-60, 72 h; procedure, shortened: as §3
[27] = test system: MOLT-4; experiment: Cytotoxicity against human MOLT4 cells […] assessed as growth inhibition after 72 hrs by CCK-8 assay; format: functional, cell-based; conditions: MOLT-4, 72 h; procedure, shortened: as §3
[28] = Cytotoxicity against human KU812 cells expressing BCR-ABL assessed as growth inhibition after 72 hrs by CCK-8 assay; format: functional, cell-based; conditions: KU812, 72 h; procedure, shortened: as §3
[29] = test system: K562; experiment: Cytotoxicity against imatinib-resistant human K562 cells expressing BCR-ABL Q252H mutant assessed as growth inhibition after 72 hrs by CCK-8 assay; format: functional, cell-based; conditions: K562, 72 h
Procedure, shortened: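 The K562 subline was made imatinib-resistant by 3 months of exposure to imatinib from 0.1 to 5 μM, followed by clonal selection and sequencing to confirm Q252H. Cells were seeded at about 3000 cells/well, treated 24 h later for 72 h, then given CCK-8 for 3 h. Read-out was OD450 − OD650 normalized to vehicle; IC50 is the mean of three experiments.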

IC50 [6] [nM] | IC50 [11] [nM] | IC50 [14] [nM] | SMILES | IC50 [1] [nM] | IC50 [2] [nM] | IC50 [3] [nM] | IC50 [4] [nM] | IC50 [5] [nM] | IC50 [7] [nM] | IC50 [8] [nM] | IC50 [9] [nM] | IC50 [10] [nM] | IC50 [12] [nM] | IC50 [13] [nM] | IC50 [15] [nM] | IC50 [16] [nM] | IC50 [17] [nM] | other results
8 | 3600 | 5.1 | Cc1nc(Nc2ncc(C(=O)Nc3c(C)cccc3Cl)s2)cc(N2CCN(CCO)CC2)n1 [DASATINIB] | 19 | 1.3 | 29 | 23 | 17 | 15 | 3.2 | 1.9 | 2.3 | 3800 | 2500 | 0.9 | 25 | 0.2 | 
3600 | 12200 | 5200 | Cc1ccc(NC(=O)c2ccc(CN3CCN(C)CC3)cc2)cc1Nc1nccc(-c2cccnc2)n1 [IMATINIB] | 3300 | 590 | 12200 | > 10000 | 9200 | 1600 | 5600 |  | 12500 | 11100 | 13500 | 1000 | 9500 | 240 | TGI [18]: Active; Activity [19]: inactive; TGI [20]: inactive; Activity [21]: inactive; Activity [22]: inactive
 | 16000 | 150 | Cc1cn(-c2cc(NC(=O)c3ccc(C)c(Nc4nccc(-c5cccnc5)n4)c3)cc(C(F)(F)F)c2)cn1 [NILOTINIB] | 160 |  | 3000 | 1200 | 1400 | 130 | 170 | 22 | 1000 | 21100 | 15100 | 9.5 | 2900 | 3 | 
 |  |  | CC(=O)O[C@H]1C(=O)[C@@]2(C)[C@H]([C@H](OC(=O)c3ccccc3)[C@]3(O)C[C@H](OC(=O)[C@H](O)[C@@H](NC(=O)c4ccccc4)c4ccccc4)C(C)=C1C3(C)C)[C@]1(OC(C)=O)CO[C@@H]1C[C@@H]2O [PACLITAXEL] |  |  |  |  |  |  |  |  |  |  |  |  |  |  | IC50 [23]: 8 nM; IC50 [24]: 2.3 nM; IC50 [25]: 5.1 nM; IC50 [26]: 5.8 nM; IC50 [27]: 2.7 nM; IC50 [28]: 5.3 nM; IC50 [29]: 7 nM
